High-throughput results from PubChem BioAssay.
The list is not random: actives were taken first. Their share in the collection is about 1.7%.
Hsp70 activator: Hsp70 transcriptional activators, primary screen, cell-based, HeLa, Hsp70 promoter luciferase, luminescence, 10 µM; HeLa Hsp70 promoter luciferase reporter; scaled: vehicle 0, proteasome-inhibitor control 100%; activation, % at 10 µM; actives 0.04% (n = 200,000); AID 1203, 2008;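 active = activation above the mean across all tested compounds plus 3 SD, cutoff set per campaign, cut at about 5.5% in these data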
EP2 modulator: EP2 receptor modulators, cAMP readout, primary screen, cell-based, HTRF cAMP, PGE2 stimulation; actives 0.83% (n = 260,000); Prostaglandin E2 receptor EP2 subtype (Homo sapiens), P43116; AID 940, 2007; EP2-expressing cells, cAMP HTRF FRET, PGE2 co-stimulation; induction, % at 25 µM;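 active = compounds whose cAMP rise, as percent of the full-agonist control response, exceeds 60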;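 note: rat C6 glioma line stably carrying human EP2 under a CMV promoter; the protocol text gives 20 µM as final concentration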
Target sequence (P43116 whole entry, looked up): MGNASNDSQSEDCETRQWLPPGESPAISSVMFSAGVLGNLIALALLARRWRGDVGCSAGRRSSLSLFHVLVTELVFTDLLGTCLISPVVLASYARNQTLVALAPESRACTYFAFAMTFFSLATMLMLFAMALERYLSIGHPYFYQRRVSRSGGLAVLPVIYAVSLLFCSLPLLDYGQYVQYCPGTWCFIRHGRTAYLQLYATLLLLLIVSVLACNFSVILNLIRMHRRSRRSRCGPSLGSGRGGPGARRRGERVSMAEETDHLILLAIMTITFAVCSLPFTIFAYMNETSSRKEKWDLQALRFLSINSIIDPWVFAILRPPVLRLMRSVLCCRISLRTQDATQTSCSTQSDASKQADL
Dynein transport: inhibitors of GR-EGFP nuclear translocation, primary screen, dynein cargo transport inhibitor project, imaging, high-content, 3617.4 mouse cells; z-score, hits read low; test concentration mostly 20 µM; stimulated with dexamethasone, 1 µM; stronger effect = lower value; actives 0.47% (n = 220,000);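 active = plate z-score of nuclear minus cytoplasmic receptor signal below a set negative limit, without overly bright fluorescence or cell loss, cut at about -3.5 in these data, passing the limit was not always enough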;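 note: z-score of nuclear minus cytoplasmic ring GR-EGFP intensity difference per well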
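Also added – dexamethasone, 1.0 µM final · Buffer or medium – tet-free, stripped-serum medium · Schedule – induction 48 h, compound 1 h, agonist 30 min · Detection – formaldehyde fixation, Hoechst nuclear stain, 10x automated fluorescence imaging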
PGE2 EP2 inh: human EP2 receptor antagonists, primary screen, TR-FRET cAMP, C6 glioma cells; Prostaglandin E2 receptor EP2 subtype (Homo sapiens), P43116; actives 0.52% (n = 260,000); inhibition, % at 25 µM; C6 glioma cells expressing human EP2; cells stimulated with saturating PGE2;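 active = percent inhibition above 40 after rounding to a whole number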;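 note: rat C6 glioma host cells with rolipram phosphodiesterase inhibitor present; the protocol text gives 20 µM as final concentration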
Dynein confirm: dynein cargo transport inhibitors, GR-EGFP translocation, confirmation, imaging, high-content imaging, GR-EGFP cells | shares compounds with Dynein transport | 3617.4 GR-EGFP nuclear translocation imaging, dexamethasone-induced | calls only at 20 µM | actives 69% (n = 1,000) | AID 463116, 2010;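 active = inhibition of receptor movement into the nucleus at or above a set limit in both runs, with normal cell brightness and cell count; inconclusive = limit reached in only one run, brightness and count normal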;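 note: dexamethasone at 1 µM final in well for 30 min; nuclear minus cytoplasmic GR-EGFP mean intensity difference in channel 2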
A number is an active result; 0 = inactive; ? = inconclusive; - = not tested or not shown; + = active, no number; ! = not active in a repeat.

SMILES	Hsp70 activator	EP2 modulator	Dynein transport	PGE2 EP2 inh	Dynein confirm
O=C(NCc1ccco1)Nc1c[nH]c2cccnc2c1=O	-	0	-	0	-
CCN1CCCC1CN(Cc1cc2cc3c(cc2[nH]c1=O)OCO3)C(=O)NC1CCCCC1 (configuration not stated)	-	0	-	0	-
COc1cc(C(=O)NCC2CCN(C(C)C)CC2)c2ccccc2n1	-	0	-	0	-
Cc1ccc(C(=O)Oc2oc(-c3ccco3)nc2C=Nc2ccc(Cl)cc2)cc1	0	0	-3.65	0	+
COc1ccc(-c2nc3cnccn3c2NCc2ccc3c(c2)OCO3)cc1	-	0	-	0	-
O=C(OCc1ccc(Cl)cc1)c1cccnc1Cl	0	0	0	0	-
Cc1cccc(N2CCN(C(=O)Cn3sc4nc(C)cc(C)c4c3=O)CC2C)c1 (configuration not stated)	0	0	-4.4	121	?
CC1(C)CC(N=c2cc(-c3ccccc3)oc3ccc(Cl)cc23)CC(C)(C)N1	0	0	-3.5	0	0
O=C(c1ccc(Cl)cc1)N1CCCC(c2nc(-c3cccs3)no2)C1 (configuration not stated)	-	0	-	0	-
CCCCCCN(C(=O)CCl)c1ccccc1	-	0	-4.72	0	+
CCCCN1C=C(C(=O)OC)C(c2ccccc2C(F)(F)F)C(C(=O)OC)=C1	0	0	0	0	-
COc1ccc(NC(=S)N(Cc2ccco2)Cc2cc3c(C)cc(C)cc3[nH]c2=O)cc1	-	0	-	0	-
CC1CCN(C(=O)CSc2nc(-c3ccc(F)cc3)cc(C(F)(F)F)n2)CC1	-	0	-	0	-
O=C(Cn1ncc(Cl)c(Cl)c1=O)N1CCc2ccccc21	0	0	0	0	-
CC(=O)N1c2ccc3ccccc3c2C(C)CC12CCCCC2 (configuration not stated)	0	0	0	0	-
O=C(/C=C/c1ccccn1)c1ccc(Br)cc1O	0	0	-3.68	0	?
COC(=O)c1[nH]c(C)c(/C(O)=C2\C(=O)C(=O)N(CCN3CCOCC3)C2c2cccs2)c1C (configuration not stated)	-	0	-	0	-
Cc1cccc2cc(C#N)c(NCCNC(=O)c3ccc(Br)cc3)nc12	-	0	-	0	-
COCCCNC(=O)c1ccc2c3c(onc13)-c1ccccc1C2=O	-	0	-4.9	0	+
Fc1ccc(N2CCN(Cc3c[nH]c4ccccc34)CC2)cc1	-	0	0	0	-
Cc1c(C#N)c(NC(=O)CCl)n(Cc2cccs2)c1C	0	0	-5.25	0	+
Cc1csc(NC(=O)c2c(O)c3cccc4c3n(c2=O)CC4)n1	-	0	-	0	-
Cc1ccsc1/C=C/C1=Cc2c(sc(NC(=O)CSc3n[nH]c(N)n3)c2C#N)C(C)(C)C1	0	0	-3.58	0	0
CCOP(=O)(OCC)c1nc(/C=C/c2ccccc2)oc1NCc1ccc(OC)cc1	0	0	0	0	-
COC(=O)c1scc(C)c1NC(=O)/C=C/C(=O)O	-	0	-3.76	0	0
SMILES	Hsp70 activator	EP2 modulator	Dynein transport	PGE2 EP2 inh	Dynein confirm
O=Cc1[nH]c2ccccc2c1N(C(=O)CCl)c1ccccc1	-	0	0	0	+
COC(=O)c1cc(=O)n(Cc2cccs2)c(=Nc2ccccc2)s1	-	0	-4.4	0	+
Cc1ccc(S(=O)(=O)CC(CN2CCOCC2)N2CCOCC2)cc1 (configuration not stated)	0	0	0	0	-
CC(=O)Nc1cccc(C(=O)/C=C/c2ccc(F)cc2)c1	0	0	-3.86	0	+
O=C(Sc1ccccc1)c1cccc(Cn2cc(C(F)(F)F)ccc2=O)c1	-	0	-3.9	0	+
Fc1ccccc1-c1nc(NCc2ccccc2)c2ccccc2n1	-	0	0	0	-
Cc1ccccc1-n1c(=O)c2ccccc2n2cnnc12	0	0	0	0	-
O=C(NC1CCCCC1)C(c1cccnc1)N(C(=O)CCl)c1cccc(Cl)c1 (configuration not stated)	0	0	-4.3	0	+
CC1(C)Cc2c(sc3c4nnnn4c4nnnn4c23)CO1	0	0	-4.7	0	0
CC(=O)Nc1cccc(C(=O)/C=C/c2cccs2)c1	0	0	-3.67	0	+
Cc1cc2cc(C(c3nnnn3CC3CCCO3)N3CCCc4ccccc43)c(=O)[nH]c2cc1C (configuration not stated)	0	0	0	0	-
CCOc1ccc(C(=O)/C=C/c2cc(OC)c(OC)c(OC)c2)cc1	0	0	-4.2	0	+
CN(C)CCCN(C(=O)CCOc1ccccc1)c1nc2c(F)cccc2s1	0	0	-7.9	0	+
CCC(c1nnnn1C(C)(C)C)N(Cc1ccc(OC)cc1)Cc1cc2cc(C)ccc2[nH]c1=O (configuration not stated)	-	0	-	0	-
O=C(OCn1ncc(Br)c(Br)c1=O)c1ccc(F)cc1	0	0	-5.1	0	+
CS(=O)(=O)c1ccc(S(=O)CC(=O)Oc2ccc(Cl)cc2)c([N+](=O)[O-])c1 (configuration not stated)	0	0	-6.5	0	+
CSc1ccccc1NC(=O)CN(C1CCCCC1)S(C)(=O)=O	0	0	0	0	-
O=C(NC(=S)Nc1ccc(I)cc1)c1cccnc1	-	0	-	0	-
Cc1ccc(C(C[N+](=O)[O-])n2nc(C)cc2C)cc1 (configuration not stated)	0	0	-5.3	0	0
COc1cc2c(cc1OC)C(SC)=NC1(CCCC1)C2	0	0	-3.56	0	+
CCCCOC(=O)Cn1c(-c2ccccc2)nc2ccccc2c1=O	0	0	0	0	-
O=C(/C=C/c1ccco1)Nc1ccccc1N1CCCC1	0	0	-3.6	0	0
Cc1ccc2nc(/C(C#N)=C\c3ccc(N4CCOCC4)o3)[nH]c2c1	0	0	0	0	+
Cc1ccc(-n2nnnc2Sc2ccc(S(=O)(=O)NCCN(C)C)cc2[N+](=O)[O-])cc1	0	0	-4	0	+
Cc1cc(C)c(C)c(S(=O)(=O)ON2C(=O)c3ccccc3C2=O)c1C	0	0	-4.3	0	+
SMILES	Hsp70 activator	EP2 modulator	Dynein transport	PGE2 EP2 inh	Dynein confirm
CC(C)(C)c1ccc(OCCCNCc2ccccc2)cc1	0	0	0	0	-
O=C(CCl)N(c1ccccc1)c1ccccc1	0	0	-4.51	0	+
S=c1nc(-c2ccccc2)[nH]c2ccccc12	0	0	0	0	-
O=C(O)COc1ccc(C2C3=C(CCCC3=O)NC3=C2C(=O)CCC3)cc1Cl	-	0	-	0	-
CCc1cc2cc3c(cc2nc1SCC(=O)Nc1ccccc1C(F)(F)F)OCCO3	-	0	-	0	-
Cc1cc(Cl)n2c(nc3cc(F)c(F)cc32)c1C#N	0	0	-4.3	0	+
CCNc1ccc(Br)cc(C(=O)/C=C/c2ccc(Cl)cc2Cl)c1=O	0	0	0	0	+
CS(=O)(=O)N1CCc2cc(C(=O)Nc3ccc(Cl)cc3Cl)ccc21	-	0	-	0	-
O=C(/C=C/c1ccc(O)cc1)c1ccc(O)cc1O	0	0	0	0	-
CCc1nc2ccccc2c(C(=O)Nc2cccc(C)c2C)c1C	-	0	-	0	-
